In ChEMBL document CHEMBL4813918, “From off-to on-target: New BRAF-inhibitor-template-derived compounds selectively targeting mitogen activated protein kinase kinase 4 (MKK4)” (Eur J Med Chem, 2021):

Experiments:
[1] = target: Mitogen-activated protein kinase kinase kinase 20 (Homo sapiens) (UniProt Q9NYL2); experiment: Binding affinity to wild type partial length human ZAK (M1 to L331) expressed in bacterial expression system assessed as residual activity at 100 nM measured by Kinomescan assay
[2] = target: Mitogen-activated protein kinase kinase kinase kinase 5 (Homo sapiens) (UniProt Q9Y4K4); experiment: Binding affinity to wild type partial length human MAP4K5 (M1 to P297) expressed in Bacterial expression system assessed as residual activity at 100 nM measured by Kinomescan assay relative to control
[3] = target: T1, Dual specificity mitogen-activated protein kinase kinase 7 (Homo sapiens) (UniProt O14733); experiment: Binding affinity to wild type full length human MKK7 (M1 to R419 residues) expressed in mammalian expression system assessed as residual activity at 100 nM measured by Kinomescan assay
T1 sequence (whole entry): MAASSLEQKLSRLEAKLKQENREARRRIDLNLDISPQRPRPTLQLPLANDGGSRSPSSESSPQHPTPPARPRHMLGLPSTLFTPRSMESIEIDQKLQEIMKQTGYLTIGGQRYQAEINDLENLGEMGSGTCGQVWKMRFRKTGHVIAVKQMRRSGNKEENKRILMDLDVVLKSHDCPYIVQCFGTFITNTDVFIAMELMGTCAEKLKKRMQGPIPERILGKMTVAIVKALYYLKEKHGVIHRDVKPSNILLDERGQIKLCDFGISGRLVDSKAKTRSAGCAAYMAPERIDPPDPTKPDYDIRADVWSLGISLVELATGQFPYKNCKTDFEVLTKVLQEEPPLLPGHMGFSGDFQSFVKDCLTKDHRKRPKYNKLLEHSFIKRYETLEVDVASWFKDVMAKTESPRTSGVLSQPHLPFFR

[4] = target: T2, Dual specificity mitogen-activated protein kinase kinase 4 (Mus musculus, UniProt P47809); experiment: Binding affinity to GST tagged mouse MKK4 expressed in Escherichia coli expression system measured by Kinomescan assay
T2 sequence (P47809 whole entry): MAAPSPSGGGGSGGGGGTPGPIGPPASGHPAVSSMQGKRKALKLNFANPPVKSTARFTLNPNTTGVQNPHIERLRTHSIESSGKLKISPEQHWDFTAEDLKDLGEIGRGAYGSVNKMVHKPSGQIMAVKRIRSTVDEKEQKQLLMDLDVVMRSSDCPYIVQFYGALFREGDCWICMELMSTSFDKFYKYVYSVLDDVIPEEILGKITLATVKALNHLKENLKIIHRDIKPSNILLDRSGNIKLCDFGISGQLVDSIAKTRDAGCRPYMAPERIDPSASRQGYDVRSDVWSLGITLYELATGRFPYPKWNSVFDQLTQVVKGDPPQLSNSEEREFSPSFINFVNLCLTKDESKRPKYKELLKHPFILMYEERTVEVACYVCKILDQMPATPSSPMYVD
Outline: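 Competition binding: compound competes with an immobilized multikinase inhibitor for the site on DNA-tagged MKK4. Bound kinase is quantified by qPCR. Kd values are determined in duplicate.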

Mitogen-activated protein kinase kinase kinase 20 (Homo sapiens), sequence (Q9NYL2 2-800 limits assumed): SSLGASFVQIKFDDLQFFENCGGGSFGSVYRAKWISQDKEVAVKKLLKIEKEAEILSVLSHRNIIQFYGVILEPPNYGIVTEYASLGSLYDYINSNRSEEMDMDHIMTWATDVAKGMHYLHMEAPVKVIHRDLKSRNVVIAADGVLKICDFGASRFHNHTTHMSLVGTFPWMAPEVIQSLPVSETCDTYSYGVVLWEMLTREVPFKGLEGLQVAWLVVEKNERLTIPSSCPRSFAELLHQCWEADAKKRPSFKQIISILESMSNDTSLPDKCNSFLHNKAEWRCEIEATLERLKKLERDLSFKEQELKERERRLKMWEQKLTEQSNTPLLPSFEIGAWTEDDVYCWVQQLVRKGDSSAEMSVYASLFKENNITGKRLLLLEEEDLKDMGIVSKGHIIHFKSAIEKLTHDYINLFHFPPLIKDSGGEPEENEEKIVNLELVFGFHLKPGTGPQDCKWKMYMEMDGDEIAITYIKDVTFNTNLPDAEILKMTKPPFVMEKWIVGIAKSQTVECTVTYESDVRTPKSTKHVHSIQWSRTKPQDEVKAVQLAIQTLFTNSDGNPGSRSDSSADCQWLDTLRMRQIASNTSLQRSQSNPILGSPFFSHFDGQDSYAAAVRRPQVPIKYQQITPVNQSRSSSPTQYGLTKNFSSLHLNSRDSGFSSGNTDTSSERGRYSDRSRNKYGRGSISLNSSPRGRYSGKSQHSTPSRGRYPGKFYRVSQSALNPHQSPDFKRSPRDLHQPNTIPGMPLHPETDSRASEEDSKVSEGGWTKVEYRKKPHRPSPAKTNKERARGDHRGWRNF
Mitogen-activated protein kinase kinase kinase kinase 5 (Homo sapiens), sequence (Q9Y4K4 whole entry, looked up, the tested form may be a part): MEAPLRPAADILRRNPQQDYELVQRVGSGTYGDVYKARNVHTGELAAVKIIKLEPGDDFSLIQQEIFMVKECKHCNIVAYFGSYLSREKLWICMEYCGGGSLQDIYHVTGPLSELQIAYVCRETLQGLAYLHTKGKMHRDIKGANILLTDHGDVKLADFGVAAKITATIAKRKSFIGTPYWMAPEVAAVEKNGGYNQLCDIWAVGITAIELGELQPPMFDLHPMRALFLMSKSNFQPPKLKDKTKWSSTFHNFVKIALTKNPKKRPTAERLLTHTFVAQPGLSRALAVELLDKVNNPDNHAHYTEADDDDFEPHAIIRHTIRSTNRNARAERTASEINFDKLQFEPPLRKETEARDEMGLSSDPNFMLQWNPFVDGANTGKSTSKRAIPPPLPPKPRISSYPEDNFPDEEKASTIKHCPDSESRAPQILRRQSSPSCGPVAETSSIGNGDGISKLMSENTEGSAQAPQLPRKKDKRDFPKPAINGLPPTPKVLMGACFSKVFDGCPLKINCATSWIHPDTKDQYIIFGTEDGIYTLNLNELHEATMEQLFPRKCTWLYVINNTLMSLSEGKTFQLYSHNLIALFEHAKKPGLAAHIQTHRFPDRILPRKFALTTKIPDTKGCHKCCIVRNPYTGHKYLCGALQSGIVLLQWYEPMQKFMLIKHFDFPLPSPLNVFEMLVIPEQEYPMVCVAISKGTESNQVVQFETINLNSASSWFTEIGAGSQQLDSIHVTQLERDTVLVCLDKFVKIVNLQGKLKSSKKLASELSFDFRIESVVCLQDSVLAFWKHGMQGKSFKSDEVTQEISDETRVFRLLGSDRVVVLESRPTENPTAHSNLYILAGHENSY

| Activity [1] [%] | Activity [2] [%] | Activity [3] [%] | Kd [4] [nM] | SMILES |
| --- | --- | --- | --- | --- |
| 80 | 82 | 86 | 1.1 | O=C(c1cccc(NS(=O)(=O)Cc2ccccc2)c1F)c1c[nH]c2ncc(-c3cnc(C4CC4)nc3)cc12 |
| 5.3 | 48 | 100 | 8.2 | CCCS(=O)(=O)Nc1ccc(F)c(C(=O)c2c[nH]c3ncc(-c4ccc(Cl)cc4)cc23)c1F [VEMURAFENIB] |
| 94 | 98 | 100 | 3.5 | O=C(c1cccc(NS(=O)(=O)Cc2ccccc2)c1F)c1c[nH]c2ncc(-c3cc4c(cc3Cl)OCCO4)cc12 |
| 38 | 86 | 70 | 0.85 | COc1ncc(-c2cnc3[nH]cc(C(=O)c4cccc(NS(=O)(=O)Cc5ccccc5)c4F)c3c2)cn1 |
| 0.7 | 28 | 97 | – | CCCS(=O)(=O)Nc1ccc(F)c(C(=O)c2c[nH]c3ncc(-c4cccc(C)c4)cc23)c1F |
| 6.9 | 67 | 100 | – | CCCS(=O)(=O)Nc1ccc(F)c(C(=O)c2c[nH]c3ncc(-c4ccccc4C)cc23)c1F |
| 0.45 | 76 | 90 | – | CCCS(=O)(=O)Nc1ccc(F)c(C(=O)c2c[nH]c3ncc(-c4ccc5c(c4)OCO5)cc23)c1F |
| 39 | 92 | 90 | – | CCCS(=O)(=O)Nc1ccc(F)c(C(=O)c2c[nH]c3ncc(-c4ncccn4)cc23)c1F |
| 8.3 | 82 | 89 | – | CCS(=O)(=O)Nc1ccc(F)c(C(=O)c2c[nH]c3ncc(-c4ccc(Cl)cc4)cc23)c1F |
